Data: ChEMBL document CHEMBL3044979, “Microbiologically active Mannich bases derived from 1,2,4-triazoles. The effect of C-5 substituent on antibacterial activity” (2013)
Activity calls are given as the source filed them. No cut-off for these calls is given here.

What was measured:
[1] = system: Bacillus cereus; experiment: Antibacterial activity against Bacillus cereus ATCC 10876 assessed as growth inhibition by broth microdilution method; type: functional
Outline: (§1)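 Preliminary screen: 10 µl of each bacterial suspension spotted on Mueller-Hinton agar containing compound at 1,000 µg ml⁻¹, then incubated 37 °C for 18 h. Inocula were prepared in sterile saline at 0.5 McFarland (150 × 10⁶ CFU ml⁻¹). Compounds were dissolved in DMSO stocks and diluted twofold in Mueller-Hinton broth, final 3.91–1,000 µg ml⁻¹. MIC read in µg ml⁻¹ (CLSI 2008), with ampicillin, cefuroxime and vancomycin as reference agents.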

[2] = system: Pseudomonas aeruginosa; experiment: Antibacterial activity against Pseudomonas aeruginosa ATCC 9027 assessed as growth inhibition by broth microdilution method; type: functional, organism-based; outline: as §1
[3] = system: Staphylococcus epidermidis; experiment: Antibacterial activity against Staphylococcus epidermidis ATCC 12228 assessed as growth inhibition by broth microdilution method; type: functional; outline: as §1
[4] = system: Bacillus subtilis; experiment: Antibacterial activity against Bacillus subtilis ATCC 6633 assessed as growth inhibition by broth microdilution method; type: functional; outline: as §1
[5] = system: Escherichia coli; experiment: Antibacterial activity against Escherichia coli ATCC 25922 assessed as growth inhibition by broth microdilution method; type: functional, organism-based; outline: as §1
[6] = system: Staphylococcus aureus; experiment: Antibacterial activity against Staphylococcus aureus 14001 assessed as growth inhibition by broth microdilution method; type: functional; outline: as §1
[7] = system: Klebsiella pneumoniae; experiment: Antibacterial activity against Klebsiella pneumoniae ATCC 13883 assessed as growth inhibition by broth microdilution method; type: functional, organism-based; outline: as §1
[8] = system: Micrococcus luteus; experiment: Antibacterial activity against Micrococcus luteus ATCC 10240 assessed as growth inhibition by broth microdilution method; type: functional; outline: as §1
[9] = system: Proteus mirabilis; experiment: Antibacterial activity against Proteus mirabilis ATCC 12453 assessed as growth inhibition by broth microdilution method; type: functional, organism-based; outline: as §1
[10] = system: Staphylococcus aureus; experiment: Antibacterial activity against Staphylococcus aureus ATCC 25923 assessed as growth inhibition by broth microdilution method; type: functional; outline: as §1

Row | SMILES | MIC [1] | growth inhibition (GI) [2] | MBC [1] | MBC [3] | MIC [3] | MBC [4] | MIC [4] | growth inhibition (GI) [5] | MBC [6] | MIC [6] | growth inhibition (GI) [7] | MBC [8] | MIC [8] | growth inhibition (GI) [9] | MBC [10] | MIC [10]
1 | CC1(C)S[C@@H]2[C@H](NC(=O)[C@H](N)c3ccccc3)C(=O)N2[C@H]1C(=O)O [AMPICILLIN] | 62.5 µg/mL | – | – | – | – | – | – | – | – | – | – | – | – | – | – | –
2 | S=c1n(CN2CCCCC2)nc(-c2ccccc2Cl)n1-c1ccc(Br)cc1 | 1000 µg/mL | inactive | > 1000 µg/mL | > 1000 µg/mL | 1000 µg/mL | > 1000 µg/mL | 250 µg/mL | inactive | > 1000 µg/mL | 500 µg/mL | inactive | > 1000 µg/mL | 500 µg/mL | inactive | > 1000 µg/mL | 500 µg/mL
3 | S=c1n(CN2CCOCC2)nc(-c2cccc(Cl)c2)n1-c1ccc(Br)cc1 | 62.5 µg/mL | inactive | > 1000 µg/mL | > 1000 µg/mL | 125 µg/mL | 1000 µg/mL | 62.5 µg/mL | inactive | – | – | inactive | 500 µg/mL | 31.2 µg/mL | inactive | > 1000 µg/mL | 31.2 µg/mL
4 | CCN(CC)Cn1nc(-c2cccc(Cl)c2)n(-c2ccc(Br)cc2)c1=S | 62.5 µg/mL | inactive | > 1000 µg/mL | > 1000 µg/mL | 62.5 µg/mL | 500 µg/mL | 62.5 µg/mL | inactive | – | – | inactive | 500 µg/mL | 31.2 µg/mL | inactive | > 1000 µg/mL | 31.2 µg/mL
5 | CCN(CC)Cn1nc(-c2ccc(Cl)cc2)n(-c2ccc(Br)cc2)c1=S | 31.2 µg/mL | inactive | 250 µg/mL | 250 µg/mL | 31.2 µg/mL | 500 µg/mL | 31.2 µg/mL | inactive | 250 µg/mL | 62.5 µg/mL | inactive | 62.5 µg/mL | 15.6 µg/mL | inactive | 250 µg/mL | 31.2 µg/mL
6 | CCN(CC)Cn1nc(-c2ccccc2)n(-c2ccc(Br)cc2)c1=S | 1000 µg/mL | inactive | > 1000 µg/mL | > 1000 µg/mL | 1000 µg/mL | > 1000 µg/mL | 1000 µg/mL | inactive | > 1000 µg/mL | 1000 µg/mL | inactive | > 1000 µg/mL | 1000 µg/mL | inactive | > 1000 µg/mL | 1000 µg/mL
7 | CO/N=C(\C(=O)N[C@@H]1C(=O)N2C(C(=O)O)=C(COC(N)=O)CS[C@H]12)c1ccco1 [CEFUROXIME] | 31.2 µg/mL | – | – | – | 0.24 µg/mL | – | 15.6 µg/mL | – | – | – | – | – | 0.98 µg/mL | – | – | 0.49 µg/mL
8 | S=c1n(CN2CCOCC2)nc(-c2ccccc2Cl)n1-c1ccc(Br)cc1 | 125 µg/mL | inactive | > 1000 µg/mL | 500 µg/mL | 125 µg/mL | 250 µg/mL | 125 µg/mL | inactive | 500 µg/mL | 250 µg/mL | inactive | 250 µg/mL | 62.5 µg/mL | inactive | 500 µg/mL | 125 µg/mL
9 | S=c1n(CN2CCCC2)nc(-c2cccc(Cl)c2)n1-c1ccc(Br)cc1 | 62.5 µg/mL | inactive | > 1000 µg/mL | > 1000 µg/mL | 250 µg/mL | 500 µg/mL | 62.5 µg/mL | inactive | – | – | inactive | > 1000 µg/mL | 62.5 µg/mL | inactive | > 1000 µg/mL | 31.2 µg/mL
10 | S=c1n(CN2CCCCC2)nc(-c2ccccc2)n1-c1ccc(Br)cc1 | 1000 µg/mL | inactive | > 1000 µg/mL | > 1000 µg/mL | 1000 µg/mL | > 1000 µg/mL | 1000 µg/mL | inactive | > 1000 µg/mL | 1000 µg/mL | inactive | 1000 µg/mL | 500 µg/mL | inactive | > 1000 µg/mL | 1000 µg/mL
11 | S=c1n(CN2CCOCC2)nc(-c2ccccc2)n1-c1ccc(Br)cc1 | 1000 µg/mL | inactive | > 1000 µg/mL | > 1000 µg/mL | 1000 µg/mL | > 1000 µg/mL | 1000 µg/mL | inactive | > 1000 µg/mL | 1000 µg/mL | inactive | 1000 µg/mL | 250 µg/mL | inactive | > 1000 µg/mL | 1000 µg/mL
12 | S=c1n(CN2CCCCC2)nc(-c2ccc(Cl)cc2)n1-c1ccc(Br)cc1 | 1000 µg/mL | inactive | > 1000 µg/mL | > 1000 µg/mL | 1000 µg/mL | > 1000 µg/mL | 1000 µg/mL | inactive | > 1000 µg/mL | 1000 µg/mL | inactive | > 1000 µg/mL | 1000 µg/mL | inactive | > 1000 µg/mL | 1000 µg/mL
13 | CN[C@H](CC(C)C)C(=O)N[C@H]1C(=O)N[C@@H](CC(N)=O)C(=O)N[C@H]2C(=O)N[C@H]3C(=O)N[C@H](C(=O)N[C@H](C(=O)O)c4cc(O)cc(O)c4-c4cc3ccc4O)[C@H](O)c3ccc(c(Cl)c3)Oc3cc2cc(c3O[C@@H]2O[C@H](CO)[C@@H](O)[C@H](O)[C@H]2O[C@H]2C[C@](C)(N)[C@H](O)[C@H](C)O2)Oc2ccc(cc2Cl)[C@H]1O [VANCOMYCIN] | – | – | – | – | – | – | – | – | 3.91 µg/mL | 0.98 µg/mL | – | – | – | – | – | –
14 | S=c1n(CN2CCCCC2)nc(-c2cccc(Cl)c2)n1-c1ccc(Br)cc1 | 62.5 µg/mL | inactive | 1000 µg/mL | > 1000 µg/mL | 62.5 µg/mL | 1000 µg/mL | 62.5 µg/mL | inactive | – | – | inactive | > 1000 µg/mL | 31.2 µg/mL | inactive | > 1000 µg/mL | 31.2 µg/mL
15 | CCN(CC)Cn1nc(-c2ccccc2Cl)n(-c2ccc(Br)cc2)c1=S | 62.5 µg/mL | inactive | > 1000 µg/mL | > 1000 µg/mL | 62.5 µg/mL | 62.5 µg/mL | 31.2 µg/mL | inactive | > 1000 µg/mL | 125 µg/mL | inactive | 250 µg/mL | 62.5 µg/mL | inactive | > 1000 µg/mL | 62.5 µg/mL
16 | S=c1n(CN2CCOCC2)nc(-c2ccc(Cl)cc2)n1-c1ccc(Br)cc1 | 62.5 µg/mL | inactive | > 1000 µg/mL | 1000 µg/mL | 62.5 µg/mL | 125 µg/mL | 125 µg/mL | inactive | > 1000 µg/mL | 125 µg/mL | inactive | > 1000 µg/mL | 62.5 µg/mL | inactive | 1000 µg/mL | 62.5 µg/mL
17 | S=c1n(CN2CCCC2)nc(-c2ccc(Cl)cc2)n1-c1ccc(Br)cc1 | 31.2 µg/mL | inactive | > 1000 µg/mL | 1000 µg/mL | 31 µg/mL | 125 µg/mL | 63 µg/mL | inactive | 1000 µg/mL | 62.5 µg/mL | inactive | 250 µg/mL | 7.81 µg/mL | inactive | 500 µg/mL | 31.2 µg/mL
18 | S=c1n(CN2CCCC2)nc(-c2ccccc2Cl)n1-c1ccc(Br)cc1 | 62.5 µg/mL | inactive | > 1000 µg/mL | 500 µg/mL | 31.2 µg/mL | 125 µg/mL | 15.6 µg/mL | inactive | 500 µg/mL | 125 µg/mL | inactive | 1000 µg/mL | 62.5 µg/mL | inactive | 500 µg/mL | 31.2 µg/mL
19 | S=c1n(CN2CCCC2)nc(-c2ccccc2)n1-c1ccc(Br)cc1 | 1000 µg/mL | inactive | > 1000 µg/mL | > 1000 µg/mL | 1000 µg/mL | 1000 µg/mL | 500 µg/mL | inactive | > 1000 µg/mL | 1000 µg/mL | inactive | 1000 µg/mL | 500 µg/mL | inactive | > 1000 µg/mL | 1000 µg/mL
